Assay outcomes deposited in PubChem BioAssay by several laboratories.
An excerpt weighted towards active compounds, which were near 2.8% of everything screened.
EBI2 block: EBI2 receptor antagonists, beta-arrestin recruitment, primary screen, cell-based, luminescence, 7a,25-OHC stimulation, uHTS | AID 651636, 2012 | inhibition, % at 5 µM | 360,000 tested, 0.81% active | 7a,25-OHC stimulated; in the data active means inhibition above about 38%;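 further: enzyme fragment complementation signal reports receptor beta-arrestin coupling in cells; 0% = agonist plus DMSO wells and 100% = wells without agonist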
MC4R antag cAMP: MC4R antagonists of cAMP signaling, primary screen, cell-based, TR-FRET, antagonist arm of biased-ligand search | MC4R-expressing cells, MTII-stimulated cAMP, LANCE TR-FRET | 360,000 tested, 0.48% active | AID 540295, 2011 | inhibition, % at 6.5 µM;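 active means inhibition above its plate's cutoff, the mean of tested wells on that plate plus 3 SD, cut at about 29% in these data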;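 further: 0% = Melanotan II alone and 100% = Melanotan II plus saturating MCL0020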
Target sequence (P32245 whole entry, looked up): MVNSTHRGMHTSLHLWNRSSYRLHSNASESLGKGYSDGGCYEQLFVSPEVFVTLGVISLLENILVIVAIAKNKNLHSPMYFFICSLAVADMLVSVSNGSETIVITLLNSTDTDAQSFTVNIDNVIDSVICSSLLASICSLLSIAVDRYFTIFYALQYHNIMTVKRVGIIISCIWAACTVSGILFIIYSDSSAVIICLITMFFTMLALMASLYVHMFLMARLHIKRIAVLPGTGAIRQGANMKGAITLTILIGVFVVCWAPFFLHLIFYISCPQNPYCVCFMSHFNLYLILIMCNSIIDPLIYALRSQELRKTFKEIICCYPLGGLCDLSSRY
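Test system: U2OS cells stably expressing human melanocortin 4 receptor (MC4R); also added: Melanotan II challenge; compound: 6.5 µM single dose; timing: 30-min compound preincubation, 1-h Melanotan II challenge, 1-h detection, room temperature; signal: Eu-cAMP/anti-cAMP TR-FRET, emission 671 nm; repeats: one well per compound, no replicates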
m5-HT2A agonist: mouse Htr2a agonists via beta-arrestin recruitment, primary screen, cell-based, luminescence. AID 624169, 2012. CHO-K1 mHTR2A beta-arrestin complementation; percent of 30 µM serotonin response. 360,000 tested, 0.66% active. activation, % at 7.6 µM;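 active means activation above a run cutoff, the mean activation of all tested compounds plus 3 SD, cut at about 14% in these data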;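 further: 0% = plate median of compound wells and 100% = 30 µM serotonin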
MC4R barr agon: MC4R agonists recruiting beta-arrestin, primary screen, cell-based, luminescence, agonist arm of biased-ligand search; activation, % at 8.9 µM; 360,000 tested, 0.98% active; U2OS MC4R beta-arrestin complementation; percent of melanotan II response, DMSO zero; Melanocortin receptor 4 (Homo sapiens), P32245;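 active means activation above a per-plate cutoff, the mean activation of sample wells on that plate plus 3 SD, cut at about 8% in these data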
OPRM1 ag: OPRM1 agonists via beta-arrestin recruitment, confirmation, counter-screen for mouse HTR2A agonist project, cell-based, luminescence, single concentration; shares compounds with m5-HT2A agonist; U2OS OPRM1 beta-arrestin PathHunter; DMSO 0%, DAMGO 9.3 µM 100%; activation, % at 9.3 µM; 2,300 tested, 5.3% active;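 active means mean activation above the mean of DMSO-only wells plus 3 SD, cut at about 0.5% in these data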
m5-HT2A ag conf: mouse HTR2A agonists, beta-arrestin recruitment, confirmation, cell-based, luminescence, CHO-K1 PathHunter, triplicate; activation, % at 7.6 µM; 2,300 tested, 19% active; AID 624381, 2012; DMSO 0%, 30 µM serotonin 100%; shares compounds with m5-HT2A agonist;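 active means mean activation across triplicates above the hit threshold derived in the original primary screen, cut at about 15% in these data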
The depositor's hits bear a star.

O=[N+]([O-])c1cccnc1N1CCN(Cc2ccc3c(c2)OCO3)CC1 was read as EBI2 block 1, MC4R antag cAMP -1, m5-HT2A agonist 29*, MC4R barr agon 0, OPRM1 ag 0 and m5-HT2A ag conf 68*.
`Oc1ccccc1C=NNC(=S)NC1CC2C=CC1C2` (configuration not stated) gave EBI2 block 30, MC4R antag cAMP -12, m5-HT2A agonist 19*, MC4R barr agon 4, OPRM1 ag 0 and m5-HT2A ag conf 6.
Screening N#Cc1ccccc1C[C@H](N)C(=O)NC[C@H]1O[C@@H](n2ccc(N)nc2=O)[C@H](O)[C@@H]1O returned EBI2 block -2, MC4R antag cAMP 4, m5-HT2A agonist 29*, MC4R barr agon 0, OPRM1 ag 0 and m5-HT2A ag conf -3.
For COc1ccc([C@H]2CC(=O)C=C(c3cccc(CO)c3)C2)cc1 the results were EBI2 block 30, MC4R antag cAMP 8, m5-HT2A agonist 15*, MC4R barr agon -1, OPRM1 ag -1 and m5-HT2A ag conf -4.
`O=S(=O)(Nc1ccc(-c2csc(-c3ccccc3)n2)cc1)c1ccccc1` gave EBI2 block 10, MC4R antag cAMP 8, m5-HT2A agonist 18*, MC4R barr agon 2, OPRM1 ag 0 and m5-HT2A ag conf 5.
O=C(NCc1nnnn1-c1ccc(Cl)cc1)C(=O)c1c[nH]c2ccccc12 was read as EBI2 block -10, MC4R antag cAMP 0, m5-HT2A agonist -1 and MC4R barr agon 0.
Screening Cc1ccn2cc(CNS(=O)(=O)c3ccc4c(c3)OCCO4)nc2c1 returned EBI2 block -2, MC4R antag cAMP -16, m5-HT2A agonist 26*, MC4R barr agon 0, OPRM1 ag 0 and m5-HT2A ag conf 2.
Screening CCOC(=O)c1ccc(NC(=O)c2sc3nc(N4CCOCC4)c4c(c3c2N)CCCC4)cc1 returned EBI2 block 11, MC4R antag cAMP -4, m5-HT2A agonist 18*, MC4R barr agon 3, OPRM1 ag 0 and m5-HT2A ag conf -3.
`Cc1ccc(C(=O)c2nc(C(=O)NCCO)nc3ccccc23)cc1` gave EBI2 block 6, MC4R antag cAMP 15, m5-HT2A agonist 16*, MC4R barr agon 0, OPRM1 ag -1 and m5-HT2A ag conf -3.
`Cn1c(N)c(C(=O)COC(=O)/C=C/c2ccccc2)c(=O)n(C)c1=O` gave EBI2 block 1, MC4R antag cAMP 6, m5-HT2A agonist -2 and MC4R barr agon -2.
Screening NC(=O)C1(NC(=O)[C@@H]2CC3(CC(c4cccc(NC(=O)[C@@H]5CCC(=O)N5)c4)=NO3)CN2C(=O)Cc2ccc(C(F)(F)F)cc2)CC1 (some centres not stated) returned EBI2 block -8, MC4R antag cAMP 5, m5-HT2A agonist 20*, MC4R barr agon -1, OPRM1 ag -1 and m5-HT2A ag conf -2.
COc1ccc2oc(C(=O)N3CCN(C(=O)c4ccco4)CC3)c(C)c2c1 was read as EBI2 block 14, MC4R antag cAMP 9, m5-HT2A agonist 14*, MC4R barr agon -3, OPRM1 ag -1 and m5-HT2A ag conf -2.
For Nc1nc(CN2CCN(c3ccccc3F)CC2)nc(Nc2ccc3c(c2)OCCO3)n1 the results were EBI2 block -4, MC4R antag cAMP -8, m5-HT2A agonist 22*, MC4R barr agon 4, OPRM1 ag -1 and m5-HT2A ag conf 36*.
Screening Cc1ccc(S(=O)(=O)N(C)c2ccc(C(=O)Nc3ccc(C)cn3)cc2)cc1 returned EBI2 block 14, MC4R antag cAMP -4, m5-HT2A agonist -5 and MC4R barr agon -3.
`CCc1ccc(OCCCC(=O)Nc2ccc(S(=O)(=O)Nc3cc(C)nc(C)n3)cc2)cc1` gave EBI2 block 0, MC4R antag cAMP 17, m5-HT2A agonist 15*, MC4R barr agon -1, OPRM1 ag -1 and m5-HT2A ag conf -7.
For Cc1cnc(NC(=O)CSc2nnc(Cc3ccccc3)n2C)s1 the results were EBI2 block 0, MC4R antag cAMP 1, m5-HT2A agonist -2 and MC4R barr agon -1.
Cc1noc(C)c1S(=O)(=O)N1CCC(C(=O)N2CCC(N3CCCCC3)CC2)CC1 was read as EBI2 block -2, MC4R antag cAMP -3, m5-HT2A agonist 34*, MC4R barr agon 0, OPRM1 ag 0 and m5-HT2A ag conf -4.
For CCN1C(=O)/C(=C\c2nc3ccccc3c(=O)n2CC)c2ccccc21 the results were EBI2 block 28, MC4R antag cAMP -8, m5-HT2A agonist -3 and MC4R barr agon 0.
`O=C(c1ccco1)N1CCN(Cc2nnc(-c3cccc(Br)c3)o2)CC1` gave EBI2 block -2, MC4R antag cAMP -2, m5-HT2A agonist 2 and MC4R barr agon 2.
For COc1cccc(C#CC2=CC(=O)CC(C)(C)C2)c1 the results were EBI2 block 5, MC4R antag cAMP 2, m5-HT2A agonist -3 and MC4R barr agon -1.
Screening Cc1cccc(OCC(=O)N2CCN(C(=O)Cc3ccccc3)CC2)c1 returned EBI2 block 15, MC4R antag cAMP 9, m5-HT2A agonist -1 and MC4R barr agon -1.
For COc1cccc(CN2CCN(C(=O)c3ccco3)CC2)c1 the results were EBI2 block -13, MC4R antag cAMP -4, m5-HT2A agonist 37*, MC4R barr agon 0, OPRM1 ag -1 and m5-HT2A ag conf 109*.
Screening NC[C@H](O)c1ccc(O)c(O)c1 returned EBI2 block -3, MC4R antag cAMP -14, m5-HT2A agonist 36*, MC4R barr agon -1, OPRM1 ag 0 and m5-HT2A ag conf 143*.
Screening CC(C)CC(N)c1csc(Nc2cc(Oc3ccccc3)ncn2)n1 (configuration not stated) returned EBI2 block -6, MC4R antag cAMP 1, m5-HT2A agonist 0 and MC4R barr agon 2.
COc1ccc(/C=C/C(=O)Nc2ccc(C(N)=O)cc2)cc1OC was read as EBI2 block 4, MC4R antag cAMP 1, m5-HT2A agonist 2 and MC4R barr agon -2.
`COc1ccc(CCN2C(=O)c3ccccc3C2c2nnnn2-c2c(C)cccc2C)cc1OC` (configuration not stated) gave EBI2 block -14 and m5-HT2A agonist 3.
